Only some compounds are listed: those with a hit (about 1.9% of all), similar ones and a draw of the others.
M4 ag: agonists of human muscarinic M4 receptor (CHRM4); 0.14% of 360,000 active; CHO-K1 hM4/Gqi5, Fluo-8 calcium fluorescence; vehicle 0%, full acetylcholine response 100%; AID 624127; activation, % at 3 µM; P08173;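 active = activation above the run mean over all test wells plus 3 SD, cut at about 32% in these data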;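 note: peak over basal fluorescence ratio per well then scaled between controls; 0% = DMSO wells and 100% = acetylcholine at EC100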
Target sequence (P08173 whole entry, looked up): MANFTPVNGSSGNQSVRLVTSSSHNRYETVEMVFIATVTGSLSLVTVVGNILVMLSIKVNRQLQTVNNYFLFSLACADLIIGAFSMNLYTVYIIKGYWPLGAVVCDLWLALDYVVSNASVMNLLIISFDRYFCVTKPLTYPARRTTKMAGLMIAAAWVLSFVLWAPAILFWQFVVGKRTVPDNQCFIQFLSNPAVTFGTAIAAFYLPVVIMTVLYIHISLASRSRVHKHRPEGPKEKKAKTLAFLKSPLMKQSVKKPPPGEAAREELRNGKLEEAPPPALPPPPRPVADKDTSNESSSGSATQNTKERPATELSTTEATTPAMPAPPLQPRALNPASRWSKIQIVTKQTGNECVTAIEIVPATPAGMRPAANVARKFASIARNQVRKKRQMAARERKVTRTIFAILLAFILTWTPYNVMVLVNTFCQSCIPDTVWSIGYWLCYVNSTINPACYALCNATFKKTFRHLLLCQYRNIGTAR
M5 PAM: potentiates acetylcholine response at human M5 receptor | P08912 | CHO-K1 hM5, Fluo-8 calcium, ACh EC20 PAM; 0% = ACh EC20, 100% = ACh EC100 | activation, % at 3 µM | 0.3% of 360,000 active | AID 624038;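 active = activation above the run cutoff, the mean activation of all test compounds plus 3 SD, cut at about 18% in these data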
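system = human M5 receptor in CHO-K1 cells | reagent = EC20 acetylcholine as agonist stimulus | compound dosing = single-point, 3 µM nominal | incubation = Fluo-8 loading 80 min at 37 °C plus 30 min room temperature | detection = Fluo-8 calcium dye fluorescence, kinetic read | benchmarks = low control EC20 acetylcholine (0%), high control EC100 acetylcholine (100%)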
M5 antag: antagonists of human muscarinic M5 receptor (CHRM5) | P08912 | 0.59% of 360,000 active | AID 624040 | inhibition, % at 3 µM | CHO-hM5 cells, Fluo-8 calcium fluorescence, ACh EC80;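 active = inhibition above a per-plate cutoff, the mean of that plate's test compounds plus 3 SD, cut at about 27% in these data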;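 note: 0% = acetylcholine EC80 with DMSO and 100% = DMSO without agonist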
M4 PAM: positive allosteric modulators of human muscarinic M4 receptor | CHO-K1 hM4/Gqi5, Fluo-8 calcium fluorescence, ACh EC20; 0% = ACh EC20, 100% = maximal ACh | activation, % at 3 µM | 0.4% of 360,000 active | AID 624126;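 active = activation above its plate's cutoff, the mean activation of sample wells plus 3 SD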
M5 ag: agonists of human muscarinic M5 receptor (CHRM5). P08912. CHO-K1 hM5 cells, Fluo-8 calcium fluorescence; 0% DMSO wells, 100% maximal acetylcholine response. activation, % at 3 µM. 0.19% of 360,000 active;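 active = activation above the run's mean over test compounds plus 3 SD, cut at about 23% in these data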;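 note: signal is peak over basal fluorescence ratio across the kinetic read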
CHRM4 antagonist: antagonists of human muscarinic M4 receptor (CHRM4) | P08173 | CHO-hM4 cells, ACh EC80, Fluo-8 calcium fluorescence | inhibition, % at 3 µM | 0.73% of 360,000 active;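 active = inhibition above its plate's cutoff, the mean inhibition of sample wells plus 3 SD, cut at about 27% in these data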;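 note: 0% = acetylcholine EC80 with DMSO and 100% = DMSO without agonist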
* marks the source's active call; other numbers are inactive results.

SMILES	M4 ag	M5 PAM	M5 antag	M4 PAM	M5 ag	CHRM4 antagonist
Cc1cc(C(=O)N/N=C2/CC(C)CC(C)(C)C2)c(C)o1 (stereo unspecified)	0	-4	-9	26*	-1	-4
CCOc1ccccc1N1CCN(CC(=O)NC(C)c2ccccc2)CC1 (stereo unspecified)	8	-4	2	-4	4	-3
O=c1[nH]c2cc(F)ccc2c2ccc(F)cc12	1	19*	-9	-2	-2	-13
C=CCc1cc(OC)ccc1OCCN(C)Cc1ccccc1	0	-7	19	-14	-14	1
CCOc1ccc(Br)cc1/C(C)=N\NC1=NCCN1	6	-15	32*	-12	8	21
CC(=O)c1ccc(NC(=O)C2CCCN(S(=O)(=O)c3cccc4nonc34)C2)cc1 (stereo unspecified)	8	-4	15	-6	-3	-2
CC(C)(CO)NCC(=O)Nc1cc(C(F)(F)F)cc(NC(=O)CNC(C)(C)CO)c1Cl	1	1	4	21*	-1	6
O=C(/C=C/c1ccc(OC(F)F)cc1)Nc1cccc(S(=O)(=O)NC2=NCCCCC2)c1	18	-11	18	-8	0	8
Cc1nc2sccn2c(=O)c1S(=O)(=O)NCC1CCN(Cc2ccccc2Cl)CC1	0	-10	7	-22	-10	34*
COc1ccc(CCNC(=O)[C@H](C)N2C(=O)N3CCc4c([nH]c5ccccc45)[C@@]3(C)C2=O)cc1	9	0	5	1	1	-6
COc1ccccc1N(C)S(=O)(=O)c1ccc(C(=O)Nc2nccs2)cc1	16	-21	9	-9	3	-3
CN(C(=O)CSc1nccc(=O)[nH]1)C1CCCCC1	1	17	-7	22*	-1	-17
CCOC(=O)c1[nH]c2ccc(Br)cc2c1NC(=O)CCN1CCCC(C)(C)C1	3	-20	46*	-34	-6	33*
O=C(OCC(=O)c1cccc2ccccc12)c1ccc(CO)cc1	13	-14	17	-5	-2	2
CN(C)CCNc1ncnc2c1ncn2[C@H]1CN(Cc2ccc(Cl)cc2)C[C@@H](CO)O1	1	0	-8	-2	1	0
COc1ccc(C2=Nn3c(nnc3-c3ccccc3Cl)SC2)cc1OCC1CC1	3	-24	16	-2	-10	17
Brc1ccc(CN2CCCCCC2)cc1	1	4	6	4	-12	1
Cc1ccnc(NC(=O)CCNC(=O)c2ccccc2Cl)c1	1	-3	8	21*	-3	-3
CCOC(=O)C1=C(C)N(c2ccccc2)C(=O)NC1c1cccc([N+](=O)[O-])c1 (stereo unspecified)	1	-18	39*	-39	-5	75*
Cn1c(=O)c2c(nc(N/N=C/c3ccncc3)n2Cc2ccccc2)n(C)c1=O	1	21*	-10	-2	5	2
C[C@H]1CC[C@@]2(O[C@@H](CCO)C[C@@H](O)[C@@H]2O)O1	1	1	-1	14	4	3
CC1=NN(C(=O)COc2ccc(C)c(C)c2)C(O)(c2ccc(Cl)cc2)C1 (stereo unspecified)	3	4	3	22*	0	-5
COc1ccc(C(=O)c2sc(Nc3cccc(OC)c3)c(C(=O)Nc3cccc(C)c3C)c2N)cc1	19	7	3	-12	10	21
CC(=O)C1=C(O)C(=O)N(c2ccccn2)C1c1ccccc1[N+](=O)[O-] (stereo unspecified)	2	6	5	6	-2	-7
CN(CC(=O)Nc1cccc(F)c1)CC(=O)N(C)c1c(N)n(Cc2ccccc2)c(=O)[nH]c1=O	1	8	3	9	3	-5
SMILES	M4 ag	M5 PAM	M5 antag	M4 PAM	M5 ag	CHRM4 antagonist
CCOC(=O)c1nn(-c2ccc(F)cc2)c(=O)cc1OCC(=O)Nc1cccc(C)c1	-1	-5	-5	24*	5	-26
O=C(COC(=O)/C=C/c1ccc(S(=O)(=O)N2CCOCC2)cc1)NCc1ccc(Cl)cc1	2	19*	-16	17	9	-16
Cc1cccnc1C(NC(=O)C1CCN(Cc2cn(C)c3ccccc23)CC1)c1ccc(Cl)cc1 (stereo unspecified)	23	-4	8	-4	2	8
CCOC(=O)C1(CCc2ccccc2)CCN(C(=O)CCn2cncn2)CC1	2	-5	-5	1	1	4
C[C@@H]1CCCCO[C@H](CN(C)S(=O)(=O)c2cn(C)cn2)[C@@H](C)CN([C@H](C)CO)C(=O)c2cc(NC(=O)c3ccncc3)ccc2O1	0	6	-16	18*	1	-32
CN(C)c1ccc(/C=C/c2ccc3ccccc3[n+]2C)cc1	1	-5	14	7	-1	0
CC(=O)Nc1ccc(C=NN=C2c3ccccc3-c3ccccc32)cc1	2	11	-9	18*	3	4
C[C@]12c3[nH]c4cc(-c5ccco5)ccc4c3CCN1C(=O)[C@@H](CC(=O)NCc1ccco1)C[C@@H]2C(=O)N1CCOCC1	2	6	-20	-1	-1	-19
COc1ccc(NC(=O)Nc2cccc(OC)c2)cc1	6	-3	2	-1	2	5
CCN(CC)c1ccc(/C=C(/C#N)C(=O)NCc2ccccc2)o1	13	-18	9	-11	30*	8
Cc1cc(SCC(=O)Nc2c(C)n(C)n(-c3ccccc3)c2=O)nc2ccccc12	1	-1	3	-2	-6	1
N#CCCN1CCN(C(=O)c2c(N)no[n+]2[O-])CC1	0	-1	5	-2	2	0
COc1ccc(OCC(=O)Nc2c(C(=O)N3CCC(N4CCCCC4)CC3)oc3ccccc23)cc1	7	-5	10	-5	-5	-7
Cc1ccccc1C(=O)OC1CCN(C)CC1	0	-20	12	-8	-9	9
CCNc1nc(CN2CCCCC2)nc2scc(-c3ccccc3)c12	3	-8	2	-19	-8	27*
O=C(CSc1nnc2c(n1)[nH]c1ccccc12)OCc1ccccc1	1	2	1	4	1	-6
CC(C)(C)NC(=O)C(C1CC1)n1c(-c2ccccc2)nc2ccccc21 (stereo unspecified)	3	7	-9	24*	0	0

Assay outcomes: PubChem BioAssay, The Scripps Research Institute Molecular Screening Center
